The source of these data is ChEMBL document CHEMBL3272073, “3-Fluoro-1-hydroxypropan-2-one (fluorohydroxyacetone) and some esters. Syntheses and effects in BDF mice” (J Med Chem, 1977).

Structures are written as SMILES. Calls of active or inactive are those of the source.

The nature of data set [1]: Toxicity in ip dosed BDF1 mouse. The class given is organism-based. As to conditions: in vivo. Summed up: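 Acute toxicity in female BDF1 mice, reported as LD50 in mg/kg and mmol/kg.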
For data set [2], the system named is Ehrlich. The experiment in a line: Antitumor activity against mouse EAC allografted in BDF1 mouse assessed as inhibition of tumor growth < LD50 administered as ip. The class given is functional.
For data set [3], the system named is Ehrlich. The data set is described as follows: Antitumor activity against mouse EAC allografted in BDF1 mouse assessed as cure from tumor at < LD50 administered as ip after 180 days. It is filed as functional, organism-based. Summed up: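 Mice bearing Ehrlich ascites carcinoma were treated with ester. Cure was defined as survival to 180 days.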
The nature of data set [4]: Toxicity in mouse L1210 cells allografted immunosuppressed BDF1 mouse assessed as mortality dosed intraperitoneally <LD50 after 60 days. It is filed as organism-based. As to conditions: in vivo, ip, read-out: Activity.
Data set [5] relates to L1210. The experiment in a line: Antitumor activity against mouse L1210 cells allografted in immune competent BDF1 mouse assessed as increase of host survival at < LD50 administered as ip after 60 days. It is filed as functional.

As a reminder, the LD50 is the dose expected to kill half of the subjects tested. In data set [1], `COC(CO)(CF)OC` registered an LD50 of 200 µmol/kg. Compound `O=C(CF)COC(=O)c1ccc([N+](=O)[O-])cc1` registered an LD50 in data set [1] of 370 µmol/kg.

In turn, `O=C(OCC(O)CF)c1ccccc1` (stereo not given) gave an LD50 in data set [1] of 230 µmol/kg. `O=C(CF)COP(=O)(O)O`: the TGI entry in data set [2] is “Active”. For the same compound, in data set [1], the LD50 worked out at 150 µmol/kg. In turn, `O=C(CO)CF` yielded an LD50 in data set [1] of 220 µmol/kg.

Regarding `O=C(CF)COC(=O)c1ccccc1`, the TGI entry in data set [2] is “Active”. For the same compound, the LD50 in data set [1] came out at 180 µmol/kg.

In data set [1], `O=C(CCl)COP(=O)(O)O` gave a median lethal dose (LD50) of 360 µmol/kg. Consider `C1CCC(NC2CCCCC2)CC1.O=P(O)(O)OCC(O)CCl`, for which, in data set [1], the LD50 stood at 2100 µmol/kg.

As for `C1CCC(NC2CCCCC2)CC1.O=P(O)(O)OCC(O)CF`, in data set [1], the LD50 worked out at 300 µmol/kg. Consider `O=C(OCC(O)CCl)c1ccccc1` (stereo not given), for which the 50% lethal dose (LD50) in data set [1] was 2100 µmol/kg. As for `O=C(CCl)COC(=O)c1ccc([N+](=O)[O-])cc1`, the LD50 in data set [1] was 660 µmol/kg. In data set [3], the outcome was Active. As to `O=C(CCl)COC(=O)c1ccccc1`, in data set [4], the mortality at 1440 h is 85%. Besides, in data set [5], the Survival is on record as 85%. The compound further had an LD50 in data set [1] of 330 µmol/kg. Further, the outcome in data set [3] was Active.

As to `COC(CF)(COC(=O)c1ccccc1)OC`, the LD50 in data set [1] came to 230 µmol/kg. Regarding `CC(=O)OCC(CCl)OC(C)=O` (stereo not given), the median lethal dose (LD50) in data set [1] came to 1740 µmol/kg.

For the compound `O=C(CCl)COC(=O)c1cc([N+](=O)[O-])cc([N+](=O)[O-])c1`, in data set [1], the LD50 worked out at 880 µmol/kg. As to `O=C(CBr)COC(=O)c1ccccc1`, the LD50 in data set [1] worked out at 120 µmol/kg. In data set [1], `CC(=O)OCC(CF)OC(C)=O` (stereo not given) had an LD50 of 220 µmol/kg. Consider `CC(=O)COC(=O)c1ccccc1`, for which the LD50 in data set [1] amounted to 7860 µmol/kg. With `O=C(OCC(O)CBr)c1ccccc1` (stereo not given), in data set [1], the LD50 is 1370 µmol/kg. `OCC(O)CCl` (stereo not given): in data set [1], the median lethal dose (LD50) amounted to 1800 µmol/kg. As for `OCC(O)CBr` (stereo not given), in data set [1], the LD50 is 1370 µmol/kg. Take `CC(=O)OCC(=O)CF`: in data set [1], the LD50 stood at 220 µmol/kg. On the same count and under the same terms, next, `OCC(O)CF` (stereo not given): 210 µmol/kg. Consider `CC(=O)OCC(=O)CCl`, for which the LD50 in data set [1] was 470 µmol/kg.
